Sampled rows, rich in hits. Any-hit rate of the full collection: about 2.2%.
Arbovirus anti: antivirals against arbovirus infection, primary screen, cell-based, full library, 10K replicate subset; arbovirus infection cell-based antiviral screen; 200,000 tested, 0.37% active; AID 1251, 2008; inhibition, % at 10 µM; in the data active means inhibition above about 30%
RBBP9 inh: human RBBP9 inhibitors, primary screen, biochemical, fluorescence polarization, FP-Rh probe, HTS; AID 1515, 2009; inhibition, % at 7.94 µM; 220,000 tested, 0.2% active; recombinant RBBP9;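 active means inhibition above the campaign mean of all tested compounds plus 3 SD, cut at about 14% in these data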;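 further: plate controls were DMSO wells with RBBP9 for no effect and wells lacking RBBP9 protein for full effect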
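System: RBBP9 protein / Buffer or medium: Tris/NaCl buffer pH 8.0 with 0.1% Pluronic / Probe or stimulus: Serine-hydrolase probe FP-Rh, 375 nM pre-mixing / Dosing: 7.94 µM single dose, 0.794% DMSO / Times: enzyme-compound preincubation 30 min, then probe labeling 45 min, 25 °C / Technique: fluorescence polarization (mP), excitation 525 nm, emission 598 nm / Replication: singlicate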
Wee1 stabilizer: Wee1 degradation inhibitors, primary screen, cell-based, HeLa, Wee1K328M-luciferase, luminescence | HeLa Luc-Wee1K328M stability; 100% = proteasome inhibitor MG132 effect | reporter increase, % at 5 µM | 220,000 tested, 1.2% active | AID 1321, 2008;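 active means activation above the mean of all tested compounds plus 3 SD, set per screening run, cut at about 8.8% in these data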;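 further: cells exposed to compound for 20 h before luminescence read; 0% = DMSO alone and 100% = MG132 at 30 µM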
DTT redox prof: compounds producing H2O2 with reducing agent – biochemical, NIH compound library profiling, artefact control for MLSCN library redox annotation, primary screen; DTT-dependent redox cycling H2O2, phenol red/HRP absorbance; 100% = 100 µM peroxide control, 0% = buffer; 200,000 tested, 0.03% active; AID 878, 2007; activation, % at 10 µM;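 active means activation of at least 50% relative to the plate's high and low controls in the primary single-dose screen; inactive means activation below 50%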;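 further: compound incubated with DTT at 0.8 mM final as the reducing agent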
PKD1 inh: inhibitors of human PKD1 kinase, biochemical, fluorescence polarization | PKD1 kinase fluorescence polarization assay | Serine/threonine-protein kinase D1 (Homo sapiens), Q15139 | inhibition, % (test concentration not listed) | AID 797, 2007 | 200,000 tested, 0.056% active; in the data active means inhibition above about 50%
Target sequence (Q15139 whole entry, looked up): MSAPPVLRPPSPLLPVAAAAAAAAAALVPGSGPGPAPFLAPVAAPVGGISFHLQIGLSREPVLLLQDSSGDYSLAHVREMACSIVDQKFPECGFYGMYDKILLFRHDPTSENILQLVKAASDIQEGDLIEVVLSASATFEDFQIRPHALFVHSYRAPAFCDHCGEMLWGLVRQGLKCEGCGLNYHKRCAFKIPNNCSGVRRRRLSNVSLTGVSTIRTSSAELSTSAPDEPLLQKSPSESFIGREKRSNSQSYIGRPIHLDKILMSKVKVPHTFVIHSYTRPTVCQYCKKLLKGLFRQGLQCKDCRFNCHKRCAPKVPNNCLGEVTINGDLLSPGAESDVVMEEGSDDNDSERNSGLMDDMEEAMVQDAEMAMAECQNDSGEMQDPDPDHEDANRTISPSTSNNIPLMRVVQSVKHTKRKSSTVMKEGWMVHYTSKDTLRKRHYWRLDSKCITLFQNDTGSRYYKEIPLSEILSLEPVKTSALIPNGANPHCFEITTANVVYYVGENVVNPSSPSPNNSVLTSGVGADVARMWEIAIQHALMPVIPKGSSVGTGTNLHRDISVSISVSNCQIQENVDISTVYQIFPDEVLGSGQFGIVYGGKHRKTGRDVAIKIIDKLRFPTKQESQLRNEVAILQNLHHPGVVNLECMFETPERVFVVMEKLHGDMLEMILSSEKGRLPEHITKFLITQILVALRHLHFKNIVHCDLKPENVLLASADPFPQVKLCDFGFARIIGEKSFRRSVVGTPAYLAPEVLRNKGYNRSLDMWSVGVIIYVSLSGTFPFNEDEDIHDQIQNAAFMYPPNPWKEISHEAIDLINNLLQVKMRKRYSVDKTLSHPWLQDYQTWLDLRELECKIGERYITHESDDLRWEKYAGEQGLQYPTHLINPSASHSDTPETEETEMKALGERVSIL
p97 ATPase inh: inhibitors of human p97 ATPase, primary screen, biochemical; AID 1481, 2009; inhibition, % at 8 µM; 220,000 tested, 0.42% active; recombinant p97 ATPase, Kinase-Glo ATP luminescence, 3 h; Transitional endoplasmic reticulum ATPase (Homo sapiens), P55072; in the data active means inhibition above about 15%;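 further: 0% = DMSO vehicle and 100% = wells lacking enzyme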
p97 confirm: p97 ATPase inhibitors, retest, confirmation, biochemical; shares compounds with p97 ATPase inh; recombinant p97 ATPase, Kinase-Glo ATP luminescence; inhibition, % at 8 µM; 760 tested, 44% active; AID 1517, 2009;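 active means percent inhibition of p97 ATPase above a set limit, the primary screen's mean plus 3 SD, cut at about 15% in these data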;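 further: 0% = DMSO wells and 100% = wells lacking p97 protein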
RBBP9 inh conf: human RBBP9 inhibitors, retest, confirmation, biochemical, fluorescence polarization, FP-Rh probe, triplicate. shares compounds with RBBP9 inh. recombinant RBBP9. inhibition, % at 7.94 µM. 410 tested, 36% active. AID 1537, 2009;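 active means inhibition above the hit cutoff derived for the primary screen, cut at about 15% in these data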;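 further: 0% = RBBP9 with DMSO and 100% = wells lacking RBBP9 protein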
An asterisk follows results filed as active; / = not tested or not shown; + = active, no number.

SMILES	Arbovirus anti	RBBP9 inh	Wee1 stabilizer	DTT redox prof	PKD1 inh	p97 ATPase inh	RBBP9 inh conf	others
Cc1nc2ncccn2c1-c1csc(Nc2ccc(N(C)C)cc2)n1	-26	24*	-3	-2	9	3	21*
COc1cc(O)oc1C=Nc1ccc(C(=O)O)cc1	8	-2	-3	-2	7	-19	/
CCOc1cc(C(=O)NC(C)C2CCCO2)cc(OCC)c1OCC (stereo unspecified)	2	16*	1	0	3	2	11
CCOC(=O)N1CCN(C(=S)Nc2cc(OC)c(OC)cc2C(=O)OC)CC1	2	-7	0	2	-1	3	/
Oc1ccc(/C=N/Nc2ccnc3cc(Cl)ccc23)cc1O	/	25*	2	/	/	33*	97*	p97 confirm=41*
FC(F)(F)c1cc(C(F)(F)F)c2ccc(Oc3ccccc3)nc2n1	0	-2	-2	2	8	2	/
CCN(CC)CCNC(=O)c1c(C)oc2cc(Br)c(OC)cc12	-3	1	1	0	-1	2	/
CC(=O)Nc1ccc2cc3ccc(NC(C)=O)cc3nc2c1	/	50*	-2	/	/	34*	11	p97 confirm=24*
Cc1nc2c(-c3ccc(F)cc3)cnn2c2c1CCC2	-6	-6	2	-1	-5	2	/
Cc1nc(NC(=O)COC(=O)CCS(=O)(=O)c2ccccc2Cl)c(Cl)cc1Cl	-4	-4	0	2	-7	-2	/
Cc1cc(OC(=O)c2ccc(S(=O)(=O)N3CCCCC3)cc2)c([N+](=O)[O-])c(=O)[nH]1	14	-1	0	-9	5	15*	/	p97 confirm=4
O=c1ccc2[n+]([O-])c3ccc(O)cc3oc-2c1	/	+	1	/	/	-5	-298
Cc1ccc2nc(NC3=NC(CC(=O)O)C(=O)N3)nc(C)c2c1 (stereo unspecified)	0	-2	0	0	0	4	/
CCOc1ccc(-c2nnn(CC(=O)N3CCCC3)n2)cc1OCC	6	-2	-1	1	8	1	/
Cc1nc2scc(-c3ccccc3)c2c(=O)n1N=C1C=CC(=O)C=C1	-32	49*	4	1	0	9	59*
CCc1cccc2c(C(=O)COC(=O)c3ccc([N+](=O)[O-])s3)c[nH]c12	-22	-1	2	3	-10	11	/
CCCC/C(C)=N/NC(=O)C(=O)NCCc1ccccc1	-6	-4	0	-4	-4	2	/
CN(C)S(=O)(=O)c1cccc(NC(=S)N/N=C/c2ccc(O)c(O)c2O)c1	/	32*	-1	/	/	16*	51*	p97 confirm=20*
CCOC(=O)/C=c1\sc2n(c1=O)CCN=2	2	-8	-1	-1	-2	-1	/
COc1ccc(OC)c(N2CC(O)=C(c3nc4ccccc4s3)C2=N)c1	8	-8	0	2	-11	2	/
CCOC(=O)C1(Cc2cccc(F)c2)CCN(CC2CC2)CC1	-11	0	1	0	0	0	/
Cc1[nH]c2ccccc2c1/C=N/NC(=O)c1cc(-c2ccccc2)n[nH]1	/	19*	0	/	/	21*	25*	p97 confirm=17*
CCOC(=O)/C(=N\Nc1ccccc1Cl)N(C)C1CCCCC1	-19	-2	5	-4	0	0	/
CN(C)c1ccc(NC(=O)Nc2csc3ccccc23)cc1	/	19*	0	/	/	1	58*
Cc1ccc(S(=O)(=O)N2CCC(C(=O)N/N=C/c3ccncc3)CC2)cc1	-11	-4	6	0	1	3	/
CCn1c(CSc2nnc(-c3ccncc3)n2C)nc2cc(C(=O)O)ccc21	/	17*	4	/	/	14	21*
NS(=O)(=O)c1ccc(N/N=C/c2ccc(O)c(O)c2O)c([N+](=O)[O-])c1	/	64*	1	/	/	48*	84*	p97 confirm=50*

Compound activity as filed in PubChem.
